High-throughput results: PubChem, Sanford-Burnham Center for Chemical Genomics
LMPTP inh: LMPTP (human) inhibition; 0.22% of 360,000 active; P24666; AID 651560; recombinant LMPTP-A, OMFP fluorogenic substrate, fluorescence intensity; inhibition, % at 20 µM;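 active means compounds that cut the enzyme signal by at least half of the control window in the single-dose screen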;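 further: plate controls were DMSO wells with enzyme plus substrate for no effect and substrate without enzyme for full effect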
Target sequence (P24666 whole entry, looked up): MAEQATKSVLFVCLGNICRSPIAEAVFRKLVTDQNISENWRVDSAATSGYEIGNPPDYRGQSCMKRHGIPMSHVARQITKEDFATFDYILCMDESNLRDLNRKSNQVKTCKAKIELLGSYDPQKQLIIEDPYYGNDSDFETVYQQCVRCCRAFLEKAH
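Test system: LMPTP-A phosphatase enzyme. Amount: LMPTP-A at 0.625 nM final in the reaction. Reagent: OMFP substrate, 400 µM final. Times: 50 min at room temperature. Signal: endpoint fluorescence intensity from OMFP dephosphorylation. Read-out basis: % inhibition. Benchmarks: no-enzyme and uninhibited controls.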
STEP block: blocks human striatal-enriched tyrosine phosphatase; P54829; 0.25% of 360,000 active; recombinant STEP, OMFP fluorogenic substrate, fluorescence; inhibition, % at 20 µM;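 active means inhibition at 20 µM, scaled per plate between control wells, above about 37%, limit read from the data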;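 further: 0% = DMSO with enzyme and substrate and 100% = substrate only without enzyme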
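System: STEP (striatal-enriched tyrosine phosphatase) enzyme, cell-free; medium: Bis-Tris pH 6.0 buffer with DTT, detergent; dosing: 20 µM, 1% DMSO; times: reaction 20 min, ambient temperature; detection: fluorescence, 480/540 nm; read-out basis: normalized % inhibition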
DNMT1 block: inhibitors of human DNMT1; AID 588458; P26358; 0.83% of 360,000 active; inhibition (reported as % activation of signal), % at 10 µM; DNMT1 molecular beacon, Hinp1I cleavage, fluorescence; in the data active means inhibition above about 50%
SUMO1 PPI mod: SUMO1-SIM interaction modulation | P63165 | SUMO1 binding to a labelled peptide, TR-FRET, 1 h | inhibition, % at 20 µM | 0.33% of 360,000 active | AID 602429; in the data active means inhibition above about 37%
Target sequence (P63165 whole entry, looked up): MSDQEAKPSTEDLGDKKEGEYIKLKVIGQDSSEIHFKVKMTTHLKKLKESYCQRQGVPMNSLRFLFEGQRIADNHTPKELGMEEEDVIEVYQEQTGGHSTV
Scp1 inh: blocks human Scp-1 phosphatase activity | inhibition, % at 20 µM | Q9GZU7 | 0.88% of 340,000 active | Recombinant Scp1, phosphopeptide, malachite green phosphate absorbance;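 active means inhibition above about 50% at 20 µM, limit read from the data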;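 further: plate controls were DMSO wells with enzyme for no effect and wells lacking enzyme for full effect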
Target sequence (Q9GZU7 76-261 limits assumed): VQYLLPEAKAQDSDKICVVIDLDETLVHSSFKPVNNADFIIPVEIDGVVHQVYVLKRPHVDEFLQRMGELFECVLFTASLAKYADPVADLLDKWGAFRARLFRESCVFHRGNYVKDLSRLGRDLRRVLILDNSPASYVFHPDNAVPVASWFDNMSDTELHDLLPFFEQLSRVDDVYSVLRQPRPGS
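Material: truncated SCP-1 phosphatase (76-261aa) / Buffer or medium: 50 mM Tris acetate pH 5.5, 0.005% Tween-20, 10 mM MgCl2 / Compound dosing: one concentration, 20 µM, with 1.0% DMSO / Incubation: 45 min room-temperature reaction, 5 min colour, 30 min stabiliser / Detection: colorimetric free-phosphate detection, absorbance 630 nm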
DNMT1 inh conf: confirmation of human DNMT1 inhibitors. inhibition, % at 10 µM. shares compounds with DNMT1 block. DNMT1 molecular beacon HinP1I cleavage, fluorescence. 8% of 2,300 active;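 active means average inhibition of at least 30% in the single-concentration confirmation test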
Beacon interf: shows spectral interference in the DNMT1 beacon assay. activation (fluorescence interference), % at 10 µM. shares compounds with DNMT1 block. AID 602387. DNMT1 molecular beacon spectral interference counterscreen, fluorescence 485/520. 1% of 2,300 active;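 active means activation of at least 30% at 10 µM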;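 further: DNMT1 catalytic domain with a HinP1I cleavage step and a FAM/dabcyl DNA beacon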
* marks the source's active call; other numbers are inactive results; nt = no result given. Shown are actives, neighbours in structure and some others; about 1.8% of the full set was active somewhere.

SMILES	LMPTP inh	STEP block	DNMT1 block	SUMO1 PPI mod	Scp1 inh	DNMT1 inh conf	Beacon interf
CCC(c1nnnn1-c1ccc2c(c1)OCCO2)N1CCN(c2ccc(C(F)(F)F)cc2[N+](=O)[O-])CC1 (configuration not stated)	2.0	nt	nt	-4.6	nt	nt	nt
COCCNC(=S)N/N=C(\C)c1ccc(OC(F)F)cc1	-0.2	1.1	61.7*	-10.2	-10.6	-0.1	3.2
Cc1cc(C)cc(Cn2cc(CN3CC(N(C)C)CS3(=O)=O)nn2)c1 (configuration not stated)	-1.6	nt	nt	-3.4	nt	nt	nt
O=C(N/N=C/c1cccc(Br)c1)C1CC(=O)N(c2ccccc2)C1 (configuration not stated)	0.4	2.1	-0.6	-4.2	49.9	nt	nt
N=C1/C(=C\c2coc3ccccc3c2=O)C(=O)N=C2SC(c3ccncc3)=NN12	3.0	-24.5	35.0	22.9	46.6	nt	nt
COc1ccc(C(C(=O)NC2CCCC2)N(C(=O)c2snc(-c3ccc(F)cc3)c2N)c2ccccc2)cc1 (configuration not stated)	-3.9	-0.8	57.8*	1.8	-2.4	2.8	3.8
COc1cc(/C=C/C(=O)N(Cc2ccccc2)c2ccccn2)cc(OC)c1OC	-0.4	-3.3	53.0*	1.1	-4.8	-0.6	9.5
COCCCn1cc(CN2CC(N3CCN(C)CC3)CS2(=O)=O)nn1 (configuration not stated)	-6.7	nt	nt	6.5	nt	nt	nt
NCc1csc(Nc2ccc(C(=O)c3ccccc3)cc2)n1	1.1	-1.8	-13.1	-4.5	nt	nt	nt
CCOc1ccc(OCc2ccc(C(=O)NC(C)(C)C)o2)cc1	-1.4	2.8	48.8	0.2	5.5	9.2	2.4
COC(=O)CC1C(=O)NCCN1C(=O)c1cc(OC)c(OC)cc1OC (configuration not stated)	-0.5	2.7	-0.5	5.5	-4.5	nt	nt
C=CCc1cccc(C=Nc2c[nH]c(=O)[nH]c2=O)c1O	0.3	2.0	71.6*	-2.4	-12.1	2.5	1.4
COc1cccc(C(=O)Nc2ccc(S(=O)(=O)NCc3ccco3)cc2)c1	0.4	-4.2	8.4	-1.9	-4.3	nt	nt
COC(=O)[C@H](Cc1ccccc1)N1C/C=C\COc2c(Cl)cc(Cl)cc2S1(=O)=O	5.5	-6.1	81.6*	9.2	-6.6	4.1	5.4
CCOC(=O)c1ccc2c(c1)[n+](CC)c(C)n2-c1ccccc1	-2.0	6.1	0.1	2.2	11.2	nt	nt
CCCCC(=O)N(C)c1c(CC)nc2c(OCCOc3ccccc3)cccn12	0.6	1.5	-3.2	3.7	nt	nt	nt
Cc1cccc(NC(=O)CSc2nc(N)c(NC(=O)c3cccs3)c(=O)[nH]2)c1C	-2.3	-2.8	5.3	4.6	-8.5	nt	nt
COc1cc2c(cc1NC(=O)Nc1ccc(F)cc1)oc1ccccc12	1.5	-3.3	83.0*	-1.2	-11.7	3.2	5.9
CSc1sc(-c2n[nH]c(=S)n2C)c2c1C=CCC2	50.4*	-0.3	65.5*	9.0	4.0	-1.6	-6.5
Cc1ccc(NC(=O)c2nc[nH]c2C(=O)NCCCNC(=O)c2[nH]cnc2C(=O)Nc2ccc(C)cc2)cc1	0.4	-1.9	59.4*	1.8	-2.3	8.3	0.4
N#Cc1ccc(-c2ccccc2)nc1SCC(=O)c1cc2ccccc2oc1=O	1.7	2.4	69.5*	-1.5	-6.2	1.5	4.7
Cc1ccc(Cl)cc1Nc1nc(-c2sc(NC(=O)c3ccco3)nc2C)cs1	1.4	-0.6	-31.8	1.2	-0.2	nt	nt
O=C1C(=Cc2ccco2)CCCC1=Cc1ccco1	11.2	6.9	100.1*	10.6	66.5*	0.3	0.1
CCC1CCc2sc(C(=O)NNC(=O)c3ccncc3)cc2C1 (configuration not stated)	0.3	-1.0	88.2*	4.0	-3.8	5.4	6.2
CCOC(=O)C(Cc1ccnc2ccccc12)=NO	2.3	-3.6	8.0	0.9	-5.0	nt	nt
SMILES	LMPTP inh	STEP block	DNMT1 block	SUMO1 PPI mod	Scp1 inh	DNMT1 inh conf	Beacon interf
OC[C@H]1O[C@H](c2nc(-c3nc(-c4cccs4)no3)cs2)C[C@@H]1O	2.6	-2.3	0.7	6.1	nt	nt	nt
CCOc1ccc(CN(C)C(=O)CN2C(=O)NC(c3ccccc3)(c3ccccc3)C2=O)cc1	1.6	8.6	-1.8	-1.0	4.1	nt	nt
Cc1ccc(OCC(=O)Nc2ccc(N3CCCC3)cc2)cc1C	6.2	3.6	67.4*	3.2	8.9	-0.3	-5.7
COc1cccc(NC(=O)C(=O)NCCC2CCCCN2S(=O)(=O)c2cccs2)c1 (configuration not stated)	1.7	-0.1	-2.3	2.6	-4.9	nt	nt
Cc1cn(C2CC(OC(=O)C(C)C)C(CO)O2)c(=O)[nH]c1=O (configuration not stated)	-0.6	-1.3	-0.7	-0.5	-3.6	nt	nt
O=C(Nc1cccc(Cl)c1)c1cc2c(=O)n3ccccc3nc2s1	23.6	1.9	62.3*	6.3	-8.0	7.3	17.8
O=C(N/N=C/c1ccc(OC(=O)c2ccc(Br)cc2)cc1)c1ccncc1	1.3	14.8	57.2*	-2.8	7.0	6.1	2.1
CCCCN(C(=O)C(C)N1C(=O)c2ccccc2C1=O)c1c(N)n(CC(C)C)c(=O)[nH]c1=O (configuration not stated)	-1.7	-1.8	1.6	0.5	-2.4	nt	nt
COCCCn1c(C(=O)Nc2ccc3c(c2)OCO3)cc2c(=O)n3cccc(C)c3nc21	16.5	6.4	83.0*	31.3	nt	1.1	-8.0
COc1cccc(OC)c1C(=O)NCCNc1nc2cc(C)cc(C)c2cc1C#N	0.4	nt	nt	0.6	nt	nt	nt
COC(=O)[C@]12CCCCC=C1N(Cc1ccc(Cl)cc1Cl)C(=O)[C@H](CC(=O)NCc1ccc(OC)c(OC)c1)C2	3.4	nt	nt	6.2	nt	nt	nt
COc1ccc(N2CCCC2=O)cc1S(=O)(=O)N1CCOCC1	-3.2	-3.0	72.0*	4.3	nt	1.3	3.2
CCOc1cc2c(C#N)c(N(CC)CC)nc(N)c2c(N)n1	19.6	7.5	85.4*	48.9*	1.7	6.1	6.5
Cn1c(=O)c2cc(NC(=O)CCc3cccnc3)ccc2n1Cc1ccc(F)cc1	2.5	-0.6	2.3	4.5	nt	nt	nt
CC(NC(=O)c1ccccc1Br)c1nnc(SCC(=O)NC2=NCCS2)n1C (configuration not stated)	-0.4	-1.1	1.1	2.0	-3.6	nt	nt
O=C(c1cc(-c2ccco2)nc2ccccc12)N1CCN(Cc2ccccc2)CC1	0.7	3.2	-2.6	-2.2	-5.7	nt	nt
CCCNC(=O)C1(S(=O)(=O)c2ccccc2)CC=CC1	-1.9	-3.1	91.6*	-2.8	-5.8	1.8	1.8
O=[N+]([O-])c1ccc2c([N+](=O)[O-])ccc3c2c1CC3	31.2	4.3	72.9*	-17.9	nt	25.1	2.7
